Rows were chosen to be rich in hits. Some 2.5% of all compounds tested hit in one or more screens of this group.
UHRF1 binding: blocks human UHRF1 binding to methylated DNA; UHRF1 binding to methylated oligo, TR-FRET; Q96T88; inhibition, % at 4.4 µM; 370,000 compounds, 0.75% hits; in the data active means inhibition above about 21%;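 further: UHRF1 SRA domain binding a hemimethylated CpG hairpin DNA probe; 0% = median of test compound wells and 100% = reference inhibitor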
SUMO1 PPI mod: modulators of human SUMO1-mediated protein-protein interactions. P63165. SUMO1 binding to a labelled peptide, TR-FRET, 1 h. inhibition, % at 20 µM. 360,000 compounds, 0.33% hits. AID 602429; in the data active means inhibition above about 37%
DSG3 Ab inh: inhibitors of pemphigus antibody binding to human desmoglein-3 | P32926 | DSG3-coupled beads, scFv-anti-DSG3-GFP binding, flow cytometry; hits give low values | binding (percent of control), % at 10 µM | 310,000 compounds, 0.48% hits | AID 588358;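 active means binding more than 3 SD below its plate's average and above zero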;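 further: hits lower antibody fragment binding to DSG3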
NS3 helicase inh: blocks Hepatitis C virus NS3 helicase unwinding. NS3 helicase DNA unwinding, Cy5 molecular beacon fluorescence. inhibition, % at 10.9 µM. 290,000 compounds, 0.56% hits. AID 1800;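 active means inhibition above the mean of all tested compounds plus 3 SD, set per campaign, cut at about 35% in these data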;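 further: 0% = DMSO wells and 100% = thioflavine S control wells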
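System: HCV NS3 helicase fragment; control set: DMSO and thioflavine S; technique: Cy5 fluorescence at 0 and 60 min, beacon hairpin quenching; reagent: beacon DNA duplex substrate plus ATP; replicates: singlicate; schedule: 1 h reaction at 25 °C, ATP-initiated; medium: MOPS buffer pH 6.5 with MgCl2, DTT, Tween20, BSA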
DNMT1 block: blocks human DNA methyltransferase DNMT1; P26358; DNMT1 molecular beacon, Hinp1I cleavage, fluorescence; inhibition (reported as % activation of signal), % at 10 µM; 360,000 compounds, 0.83% hits; in the data active means inhibition above about 50%
MBD2 DNA inh: MBD2-methylated oligo binding inhibition; Q9UBB5; TR-FRET, MBD2 binding to methylated oligonucleotide; inhibition, % at 4.4 µM; 370,000 compounds, 0.31% hits; in the data active means inhibition above about 13%
Target sequence (Q9UBB5 whole entry, looked up): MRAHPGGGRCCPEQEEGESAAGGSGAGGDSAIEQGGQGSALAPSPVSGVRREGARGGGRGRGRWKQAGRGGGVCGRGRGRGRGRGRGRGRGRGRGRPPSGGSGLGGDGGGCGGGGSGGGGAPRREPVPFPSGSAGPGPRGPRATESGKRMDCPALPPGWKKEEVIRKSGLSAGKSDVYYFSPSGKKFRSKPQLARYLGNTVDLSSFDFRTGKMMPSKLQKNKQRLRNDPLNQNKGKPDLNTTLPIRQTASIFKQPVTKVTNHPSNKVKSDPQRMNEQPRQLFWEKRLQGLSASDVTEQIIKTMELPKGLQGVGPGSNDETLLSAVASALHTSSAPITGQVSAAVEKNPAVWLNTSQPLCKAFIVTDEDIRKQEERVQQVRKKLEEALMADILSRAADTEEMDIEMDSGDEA
The depositor's hits bear a star; · = no result shown.

SMILES	UHRF1 binding	SUMO1 PPI mod	DSG3 Ab inh	NS3 helicase inh	DNMT1 block	MBD2 DNA inh
CCCCCn1c(N)c(-c2nc3ccccc3s2)c2c([N+](=O)[O-])nn(CC)c(=O)c21	4	11	95	2	-3	0
COc1ccc(-n2c(SCC(=O)Nc3cccc(S(N)(=O)=O)c3)nc3ccccc3c2=O)cc1OC	0	37*	105	-16	-3	2
COc1ccc(NC(=O)CCNS(=O)(=O)c2cccc(C(C)=O)c2)cc1S(N)(=O)=O	5	5	96	1	5	7
Cc1cc(C)cc(NC(=O)COC(=O)c2ccc3c(c2)OCCO3)c1	0	-11	98	·	-3	4
CC(C)(C)Cc1c(-c2cccc(Cl)c2)nc2ccc(Cl)cn12	23*	-5	·	·	27	7
O=C(CCS(=O)(=O)c1ccc(Cl)cc1)N1CCN(c2ccccc2F)CC1	0	0	101	-6	1	-4
N#Cc1ccc(C(S(=O)(=O)Cc2ccccc2)S(=O)(=O)Cc2ccccc2)cc1	-3	3	97	·	-4	0
CC1CN(C(=O)C(C)N2C(=O)c3ccccc3C2=O)CC(C)O1 (stereo not given)	-4	-1	99	5	3	3
CCN(CC(=O)Nc1c(F)cccc1F)C(=O)CSc1nc(C)cc(C)n1	1	-3	105	6	2	0
Cc1ccccc1OCCNC(=O)c1ccccc1Sc1ccccc1C#N	1	2	·	0	-4	4
O=C(CCN1C(=O)c2ccccc2S1(=O)=O)NCc1ccc(F)cc1	-1	-8	96	·	1	-5
O=c1[nH]c(Nc2ccc(F)cc2)cc2ccccc12	5	32	132	-8	49	2
COC(=O)C(C)Sc1nc(NCc2ccccc2)nc(N(C)C)n1 (stereo not given)	1	-1	84*	-9	4	4
NC(=O)c1ccsc1NC(=O)c1cc(=O)c2ccccc2o1	3	63*	100	7	-2	-5
COc1ccc(/C=N/Nc2cc(C)nc3ccccc23)cc1	-17	-54	117	-62	27	8
CCOC(=O)COc1ccc(S(=O)(=O)N2CCN(c3ccc(OC)cc3)CC2)cc1	37*	-1	94	5	0	8
Cc1cccc2sc(NC(=O)CN(C)S(=O)(=O)c3ccc(Br)s3)nc12	0	-1	108	-8	-2	2
CSc1ncnc2c1ncn2CCCNCCCN1CCCC1=O	1	2	104	·	2	-2
COc1ccc(C2SCC(=O)N2c2ccccc2)cc1 (stereo not given)	22*	3	101	-11	-1	11
CSc1ccc(C(=O)C2CCCN(C(=O)c3cccnc3SC)C2)cc1 (stereo not given)	26*	3	93	-9	1	13
CC1=C(C#N)C(=O)NC(=O)/C1=C\c1ccc(-c2cc(C)c(C)cc2[N+](=O)[O-])o1	-1	18	96	32	13	-1
COc1ccc2cc(C(=O)COC(=O)COc3ccc4c(C)cc(=O)oc4c3)ccc2c1	0	-10	69*	-6	-5	6
O=C(NCc1cccnc1)C(=O)Nc1ccc([N+](=O)[O-])cc1	22*	-28	107	-10	1	1
CCOc1ccc(-c2cnc(NCc3cccc4ccccc34)n2CCOC)cc1	-2	-4	115	-71	-5	-1
Cc1ccc(NC(=O)C(Cc2ccccc2)NC(=O)OCc2ccccc2)cc1C (stereo not given)	-1	2	102	-14	-4	0
SMILES	UHRF1 binding	SUMO1 PPI mod	DSG3 Ab inh	NS3 helicase inh	DNMT1 block	MBD2 DNA inh
O=c1oc2ccc(Cl)cc2nc1/C=C(\O)c1ccco1	4	-13	·	11	1	-2
COc1cccc(C=Cc2nccc3ccccc23)c1OC	-1	-17	105	·	-9	4
COc1ccc2cc3c(nc2c1)OCC3	21*	-1	102	1	0	-3
COc1ccc(Cn2c(-c3ccc(OC)cc3)nc3c(c(=O)c4ccccc4n3C)c2=O)cc1	·	·	·	-8	·	·
CN(C)S(=O)(=O)c1ccc(NC(=O)COc2ncnc3sccc23)cc1	0	-2	·	-4	3	2
O=S(=O)(c1ccc2ccccc2c1)N1CCN(C2CCN(Cc3ccccc3)CC2)CC1	0	-8	105	-16	-7	-6
